# Screens from PubChem BioAssay.
# This is a sample that favours compounds with a hit; in the whole collection about 1.6% have one here.
# UHRF1 MBD2 ctr – UHRF1 methylated DNA binding inhibitors, primary screen, counter-screen for MBD2 inhibitor project, biochemical, TR-FRET, human UHRF1, single concentration; E3 ubiquitin-protein ligase UHRF1 (Homo sapiens), Q96T88; UHRF1 binding to methylated oligo; inhibition, % at 4.4 µM; 370,000 compounds, 0.75% hits; AID 687016, 2013; in the data active = inhibition above about 21%;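 note: UHRF1 SRA domain binding a hemimethylated CpG hairpin DNA probe; 0% = median of test compound wells and 100% = reference inhibitor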
# Target sequence (Q96T88 whole entry, looked up, the tested form may be a part): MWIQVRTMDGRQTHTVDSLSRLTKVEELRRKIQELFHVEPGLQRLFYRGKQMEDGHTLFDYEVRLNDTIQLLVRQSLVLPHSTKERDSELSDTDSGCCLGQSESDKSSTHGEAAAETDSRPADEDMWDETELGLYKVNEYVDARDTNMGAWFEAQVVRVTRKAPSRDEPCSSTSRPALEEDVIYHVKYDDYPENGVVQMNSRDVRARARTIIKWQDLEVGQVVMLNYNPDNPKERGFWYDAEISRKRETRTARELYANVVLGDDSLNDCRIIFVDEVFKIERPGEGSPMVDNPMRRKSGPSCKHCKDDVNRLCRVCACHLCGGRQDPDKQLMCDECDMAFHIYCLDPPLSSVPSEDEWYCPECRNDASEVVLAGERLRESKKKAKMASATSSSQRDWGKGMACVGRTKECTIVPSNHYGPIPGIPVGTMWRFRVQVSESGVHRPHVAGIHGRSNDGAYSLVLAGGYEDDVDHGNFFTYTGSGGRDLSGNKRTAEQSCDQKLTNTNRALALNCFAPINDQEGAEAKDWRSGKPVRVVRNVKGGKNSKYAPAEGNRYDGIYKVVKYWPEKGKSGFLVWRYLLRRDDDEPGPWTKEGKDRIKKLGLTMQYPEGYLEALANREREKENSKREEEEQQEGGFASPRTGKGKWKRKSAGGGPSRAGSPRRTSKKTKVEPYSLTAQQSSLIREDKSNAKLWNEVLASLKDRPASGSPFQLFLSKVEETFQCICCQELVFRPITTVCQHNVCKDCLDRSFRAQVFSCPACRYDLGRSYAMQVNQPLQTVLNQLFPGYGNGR
# MBD2 DNA inh – inhibitors of MBD2 binding to methylated DNA, primary screen, biochemical, TR-FRET, DNA-binding domain, human. Methyl-CpG-binding domain protein 2 (Homo sapiens), Q9UBB5. MBD2 binding to methylated oligonucleotide. inhibition, % at 4.4 µM. 370,000 compounds, 0.31% hits. AID 686964, 2013; in the data active = inhibition above about 13%
# LEDGF integ inh – blockers of LEDGF/p75-dependent integrase strand transfer – biochemical, TR-FRET, high throughput, primary screen; TR-FRET IN-LEDGF/p75 DNA integration, Eu/Cy5; inhibition, % at 3.7 µM; 370,000 compounds, 0.64% hits;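 active = inhibition above the screen-wide mean plus 3 SD, cut at about 13% in these data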;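 note: signal is the Cy5 over europium emission ratio at 671 and 618 nm; 0% = plate median of compound wells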
# TDP2 absorb – human TDP2 enzyme inhibitors, primary screen, biochemical, epi absorbance, recombinant enzyme | 370,000 compounds, 0.34% hits | T5PNP hydrolysis, p-nitrophenol absorbance 415 nm | inhibition, % at 12.8 µM | AID 720702, 2013;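 active = inhibition above the mean of all tested compounds plus 3 SD, set per campaign, cut at about 25% in these data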;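 note: 0% = DMSO with enzyme and 100% = buffer with substrate but no TDP2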
#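 Test system: human TDP2 enzyme; Input: 120 nM TDP2 per well; Buffer or medium: Mg2+-containing Tris-HCl buffer, pH 7.5; Reagent: 5 mM T5PNP; Dosing: 12.8 µM single point, 1% DMSO; Incubation: reaction 2 h, 37 °C; Detection: p-Nitrophenol epi absorbance; Read-out: % inhibition relative to enzyme-containing and enzyme-free wells; Replicates: single well per compound.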
# IN multimer act – HIV-1 IN multimer formation enhancers, counter-screen for LEDGF/p75 integration inhibitor project, biochemical, TR-FRET | 2,000 compounds, 17% hits | activation, % at 7.7 µM | shares compounds with LEDGF integ inh | TR-FRET HIV-1 integrase multimerization; in the data active = activation above about 8.9%
# TRFRET interf – TR-FRET optical interference artefacts, confirmation, artefact control for LEDGF/p75-dependent integration inhibitor project, biochemical, HIV-1 IN multimerization; inhibition, % at 7.7 µM; TR-FRET optical interference counterscreen; 2,000 tested, under 10 active; shares compounds with LEDGF integ inh; AID 1053135, 2014;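 active = inhibition above the mean over all tested compounds plus 3 SD, which no compound reached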;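 note: 0% = integrase with antibodies and DMSO and 100% = antibodies without integrase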
# IN-LEDGF confirm – inhibitors of HIV-1 IN-LEDGF/p75 DNA integration, confirmation, biochemical, TR-FRET; 2,000 compounds, 36% hits; TR-FRET LEDGF/p75-dependent HIV-1 integration; inhibition, % at 3.7 µM; shares compounds with LEDGF integ inh; in the data active = inhibition above about 14%
# * hit, by the source's call; . = no result given.
SMILES,UHRF1 MBD2 ctr,MBD2 DNA inh,LEDGF integ inh,TDP2 absorb,IN multimer act,TRFRET interf,IN-LEDGF confirm
Cc1ccc(-n2c(SCC(=O)N/N=C/c3ccccc3OCC(=O)O)nc3ccccc3c2=O)cc1,-2.0,-2.3,67.5*,12.0,0.4,-1.5,2.6
CC(C)NC(=O)N(C)C[C@@H]1Oc2ccc(NC(=O)Nc3ccc(C(F)(F)F)cc3)cc2CC(=O)N([C@H](C)CO)C[C@@H]1C,-1.5,1.6,13.9*,0.4,0.3,-1.6,-4.1
CCNC(=O)COC(=O)c1cc(-c2ccco2)nc2ccccc12,8.3,4.8,13.5*,2.4,7.3,-36.7,28.7*
Oc1ccc(C=Nc2ccc(N3CCOCC3)cc2)c(O)c1,-2.6,-2.6,19.5*,11.8,19.2*,-96.5,23.4*
COc1cccc(-c2nnc(NC(=O)CCS(=O)(=O)c3ccc(F)cc3)o2)c1,-1.4,-2.2,15.5*,-0.1,5.3,-27.7,-2.8
O=C(Nc1ccc(Cl)cc1)Nc1cnccn1,-1.9,-2.6,1.1,-10.0,.,.,.
NC(=O)Cn1c(=O)n(CCC(=O)NCCSCc2ccccc2)c(=O)c2ccccc21,1.4,3.2,63.9*,12.7,-1.9,9.7,1.1
CC(C)(C)c1nnc(N/N=C/c2ccccc2)n(N)c1=O,-1.5,2.6,-4.1,2.5,.,.,.
O=C(O)c1cc(-c2ccco2)nn1-c1cccc(Cl)c1,28.4*,5.8,14.9*,-1.4,0.8,-4.1,11.2
Cc1ccc(CNc2ncnc3ccc(-c4ccc(CO)o4)cc23)o1,-2.4,-2.8,18.5*,-4.3,5.8,-28.9,4.8
COc1ccc(NC(=S)N2CCC(NC(=O)c3ccc(OC)cc3)CC2)cc1,-2.1,0.9,26.6*,5.1,-1.5,7.5,-0.4
Cc1ccc(NC(=O)CSc2ccc3nnc(CCNC(=O)c4ccccc4)n3n2)c(C)c1,-0.5,-6.4,43.4*,-5.7,0.5,-2.5,-4.0
Cc1nc(SCC(=O)N2CCCCC2)c2c(C)c(C)sc2n1,-1.8,0.8,-2.0,3.8,.,.,.
COc1ccccc1N=Nc1ccc(O)c2ncccc12,-15.0,-8.8,3.9,12.3,.,.,.
COc1cc(OC)cc(-c2nnc(NC(=O)CCS(=O)(=O)c3ccc(C)cc3)o2)c1,-1.6,-3.0,1.0,9.1,.,.,.
CCCOC(=O)CCCC[C@H]1SC[C@@H](NC(=O)OC)[C@H]1NC(=O)OC,2.9,-1.8,-1.0,-11.0,.,.,.
CC(C)CCn1nnnc1C(c1ccccc1)N1CCN(C)CC1 (stereo not given),-1.2,0.2,2.4,2.8,.,.,.
CC(C)C1Nc2ccc(S(N)(=O)=O)cc2C2C=CCC21 (stereo not given),-5.9,-1.6,0.0,-4.6,.,.,.
Cc1ccc(CNC(=O)c2nnc(Cc3ccc(Cl)cc3)o2)cc1,5.2,5.5,1.1,-13.3,.,.,.
O=C1CC(c2cc([N+](=O)[O-])ccc2Cl)c2c(ccc3ccccc23)N1 (stereo not given),-1.6,0.5,-1.6,-0.1,.,.,.
CC1=NN(c2ccccc2)C(=O)/C1=C/C=C/C=C/N(C)C,-28.9,-20.6,22.8*,8.3,15.6*,-55.6,-4.4
O=C(NNC(=O)C1CCCCC1)c1ccc(Br)cc1,-1.9,3.5,14.6*,-4.2,-0.8,4.2,-2.8
COc1ccc(-n2c(SCC(=O)NCCCSC)nnc2-c2ccncc2)cc1,2.9,-0.8,2.4,-2.0,.,.,.
C/C=C(/C)C(=O)Nc1cccc(C2=NOC3(C2)C[C@H](C(N)=O)N(C(=O)c2ccc(Cl)cc2)C3)c1 (stereo not given in full),-0.2,2.3,-1.1,6.0,.,.,.
CC(C)C(=O)Nc1ccc2c(c1)nc(CCN1CCN(C)CC1)n2C,4.7,0.2,13.4*,-6.9,-0.3,1.6,-3.1
SMILES,UHRF1 MBD2 ctr,MBD2 DNA inh,LEDGF integ inh,TDP2 absorb,IN multimer act,TRFRET interf,IN-LEDGF confirm
C[C@H]1CN([C@@H](C)CO)C(=O)CCCn2nncc2CO[C@@H]1CN(C)CC1CC1,-1.1,4.8,-0.2,3.3,.,.,.
Cc1cccc(/N=C/c2sc3ccccc3c2O)n1,-0.1,-4.2,49.8*,-3.0,8.2,-41.0,-1.5
O=C(O)c1cc(C(=O)O)cc(N2C(=O)c3ccccc3C2=O)c1,-0.9,3.5,3.6,3.5,.,.,.
Cn1c(NC(=O)c2ccccc2)nc(Cc2ccccc2)c1-c1ccccc1,0.6,-6.2,23.1*,-5.2,0.7,-3.4,31.2*
Cc1nc2sc(C(c3ccco3)N3CCN(c4cccc(Cl)c4)CC3)c(O)n2n1 (stereo not given),3.9,3.8,20.5*,-16.1,-0.1,0.5,4.9
O=C1NC(=O)/C(=C\c2ccc(O)cc2O)S1,9.8,2.2,19.9*,4.4,48.4*,-243.5,66.2*
Cc1csc(NC(=O)c2cc(-c3ccco3)nc3ccccc23)n1,14.0,5.4,26.0*,-13.8,11.2*,-56.2,48.0*
O=C1C=CC2=C3c4cc(O)c(O)cc4CC3(O)COC2=C1O (stereo not given),55.7*,35.2*,89.9*,4.1,68.0*,-342.5,93.2*
CCc1ccc(C(=O)NC(=S)Nc2ccc(N3CCOCC3)cc2)cc1,2.4,-5.5,-2.6,3.0,.,.,.
COc1ccc(C2C(C#N)=C(N)OC3=C2C(=O)CC(C)(C)C3)cc1Cn1nc(C)c([N+](=O)[O-])c1C (stereo not given),-1.9,-1.8,14.5*,3.0,1.2,-6.2,-4.8
C[C@H](CO)N1C[C@H](C)[C@H](CN(C)Cc2ccncc2)Oc2ncc(C#CC3CC3)cc2C1=O,6.5,3.2,-1.9,-0.5,.,.,.
COC(=O)C1=C(O)/C(=C\c2ccc(CNS(=O)(=O)c3ccc(Cl)cc3)o2)N=C1C,13.4,-0.1,52.7*,0.6,4.6,-23.0,14.4*
CC1Oc2ccccc2N(CC(=O)Nc2ccccc2F)C1=O (stereo not given),2.6,-0.5,9.7,-2.6,.,.,.
